{"source": "ChEMBL document CHEMBL4765399", "about": "“Design, synthesis, and biological evaluation of 5-((8-methoxy-2-methylquinolin-4-yl)amino)-1H-indole-2-carbohydrazide derivatives as novel Nur77 modulators” (Eur J Med Chem, 2020)", "key": {"HepG2 [1]": {"test_system": "HepG2", "assay": "Disruption of mitochondrial membrane potential in human HepG2 cells transfected with shNur77 assessed as green fluorescence intensity at 2 uM incubated for 12 hrs by JC-1 staining based flow cytometry (reference value: 44890 units)", "type": "functional"}, "HepG2 [2]": {"test_system": "HepG2", "assay": "Antitumor activity against human HepG2 cells xenografted in BALB/c mouse assessed as induction of autophagy by measuring increase in LC3-II level in tumor tissue at 10 to 20 mg/kg/day, ip administered for 15 days by western blot analysis", "type": "functional, organism-based", "conditions": "dose 10-20 mg/kg/day, time 15.0 day", "outline": "(§1)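 HepG2 cells (5×10^6) injected subcutaneously into flanks of 4-week-old male Balb/c nude mice. At about 100 mm³, 15 mice were randomized to vehicle, 10 or 20 mg/kg i.p. once daily for 15 days. Tumors were then excised for immunostaining of paraffin sections (5 μm) or for western blot.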"}, "HepG2 [3]": {"test_system": "HepG2", "assay": "Induction of apoptosis in human HepG2 cells assessed as cleaved caspase-3 expression at 2 uM pretreated with ER stress inhibitor, 4-PBA for 2 hrs followed by incubation with compound for 12 hrs by Western blot analysis", "type": "functional, cell-based", "outline": "(§2)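 HepG2 cells grown to confluence were pretreated 2 h with 2 mM 3-MA (autophagy inhibitor) or 2 mM 4-PBA (ER stress inhibitor), then exposed to compound for 12 h. Proteins (40–80 µg, RIPA lysate) were resolved by SDS-PAGE and blotted for PARP, cleaved caspase-3/-9, Bcl-2 and Bax, with chemiluminescent detection.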"}, "HepG2 [4]": {"test_system": "HepG2", "assay": "Induction of apoptosis in human HepG2 cells assessed as cleaved caspase-3 expression at 2 uM pretreated with autophagy inhibitor, 3-methyladenine for 2 hrs followed by incubation with compound for 12 hrs by Western blot analysis", "type": "functional, cell-based", "outline": "as §2"}, "HepG2 [5]": {"test_system": "HepG2", "assay": "Induction of apoptosis in human HepG2 cells assessed as increase in PARP cleavage at 2 uM measured after 12 hrs by Western blot analysis"}, "HepG2 [6]": {"test_system": "HepG2", "assay": "Antitumor activity against human HepG2 cells xenografted in BALB/c mouse assessed as induction of ER stress by measuring increase in bip level in tumor tissue at 10 to 20 mg/kg/day, ip administered for 15 days by western blot analysis", "type": "functional, organism-based", "conditions": "dose 10-20 mg/kg/day, time 15.0 day", "outline": "as §1"}, "HepG2 [7]": {"test_system": "HepG2", "assay": "Induction of morphological changes in human HepG2 cells assessed as vesicles accumulation at 1 to 2 uM incubated for 6 to 12 hrs by phase contrast microscopic analysis", "type": "functional, cell-based", "conditions": "dose 1-2 µM, time 6-12 hrs", "outline": "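HepG2 cells given graded concentrations; morphology monitored at set time points by phase-contrast optical microscopy.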"}, "HepG2 [8]": {"test_system": "HepG2", "assay": "Induction of endoplasmic reticulum stress in human HepG2 cells assessed as increase in bip expression at 2 uM measured after 1 to 4 hrs by Western blot analysis", "type": "functional, cell-based", "conditions": "time 1-4 hrs", "outline": "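HepG2 exposed to 2.0 µM over a time course; Nur77, Bip, p-EIF2a, TRB3 and LC3 levels followed by Western blot of RIPA lysates.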"}, "HepG2 [9]": {"test_system": "HepG2", "assay": "Induction of endoplasmic reticulum stress in human HepG2 cells assessed as increase in TRB3 protein expression incubated for 12 hrs by Western blot analysis", "type": "functional, cell-based", "conditions": "dose 0.5-2 µM", "outline": "(§3)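 HepG2, QGY-7703 and SMMC-7721 treated with graded concentrations for 12 h. Lysed in RIPA with inhibitors; 40-80 µg protein separated by SDS-PAGE, blotted to nitrocellulose, blocked 1 h in 5% milk, primary antibodies overnight (LC3, Beclin1, Bip, CHOP, TRB3), HRP secondaries, chemiluminescence.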"}, "SMMC-7721": {"test_system": "SMMC-7721", "assay": "Antiproliferative activity against human SMMC-7721 cells assessed as reduction in cell viability incubated for 48 hrs by MTT assay", "type": "functional, cell-based", "conditions": "SMMC-7721, 48 h", "outline": "(§4)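 MTT assay after 48 h exposure at six concentrations, range chosen by cytotoxicity. Inhibition = (ODcontrol − ODtest)/ODcontrol × 100%; IC50 is the concentration halving OD versus untreated cells. Means ± SD of three independent determinations. HepG2 and SMMC-7721 grown in DMEM, QGY-7703 and LO2 in RPMI 1640, with 10% FBS at 37 °C.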"}, "QGY-7703 [10]": {"test_system": "QGY-7703", "assay": "Induction of autophagy in human QGY-7703 cells assessed as increase in Beclin 1 expression measured after 12 hrs by Western blot analysis", "type": "functional, cell-based", "conditions": "dose 0.5-2 µM", "outline": "as §3"}, "HepG2 [11]": {"test_system": "HepG2", "assay": "Induction of apoptosis in human HepG2 cells assessed as cleaved caspase-9 expression at 2 uM pretreated with ER stress inhibitor, 4-PBA for 2 hrs followed by incubation with compound for 12 hrs by Western blot analysis", "type": "functional, cell-based", "outline": "as §2"}, "QGY-7703 [12]": {"test_system": "QGY-7703", "assay": "Antiproliferative activity against human QGY-7703 cells assessed as reduction in cell viability incubated for 48 hrs by MTT assay", "type": "functional, cell-based", "conditions": "QGY-7703, 48 h", "outline": "as §4"}, "[13]": {"biological_target": "Nuclear receptor subfamily 4immunitygroup A member 1 (Homo sapiens, UniProt P22736)", "sequence (P22736 whole entry)": "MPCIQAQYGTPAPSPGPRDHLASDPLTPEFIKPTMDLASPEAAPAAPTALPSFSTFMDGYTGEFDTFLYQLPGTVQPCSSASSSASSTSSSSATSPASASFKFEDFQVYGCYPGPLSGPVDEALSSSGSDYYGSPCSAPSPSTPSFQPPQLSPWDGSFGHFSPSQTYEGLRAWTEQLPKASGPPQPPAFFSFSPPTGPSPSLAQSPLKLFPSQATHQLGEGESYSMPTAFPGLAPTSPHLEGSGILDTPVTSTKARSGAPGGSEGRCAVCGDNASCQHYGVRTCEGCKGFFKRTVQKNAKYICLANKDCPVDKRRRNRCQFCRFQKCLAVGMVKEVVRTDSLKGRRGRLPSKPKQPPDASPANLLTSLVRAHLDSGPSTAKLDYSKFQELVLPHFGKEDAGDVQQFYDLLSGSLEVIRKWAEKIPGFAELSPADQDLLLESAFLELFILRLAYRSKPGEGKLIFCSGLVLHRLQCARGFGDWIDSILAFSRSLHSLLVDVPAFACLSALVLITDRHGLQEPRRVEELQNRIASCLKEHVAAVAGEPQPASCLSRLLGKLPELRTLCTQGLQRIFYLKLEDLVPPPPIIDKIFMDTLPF", "assay": "Modulation of Nur77 in human HepG2 cells assessed as induction of mitochondrial translocation at 2 uM incubated for 6 hrs by Mito-tracker based confocal microscopy", "conditions": "Mitochondria, filed as modulator", "outline": "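HepG2 cells given 2.0 µM for 6 h, then stained with anti-Nur77 antibody plus Mito-tracker. Cells fixed in 4% paraformaldehyde for 20 min, permeabilized with 0.1% Triton X-100, blocked with 5% BSA. Anti-Nur77 (1:500) for 1 h, then FITC- or Cy3-conjugated anti-rabbit IgG for 1 h. Imaged by confocal microscopy.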"}, "HepG2 [14]": {"test_system": "HepG2", "assay": "Induction of autophagy in human HepG2 cells assessed as LC3-II expression at 2 uM pretreated with ER stress inhibitor, 4-PBA for 2 hrs followed by incubation with compound for 12 hrs by Western blot analysis", "type": "functional, cell-based", "outline": "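HepG2 grown to confluence, pretreated 2 h with 2 mM 4-PBA, then exposed to test compound for a further 12 h; Western blot for PARP, cleaved caspase-3/-9, Bcl-2, Bax, Bip, EIF2a, TRB3 and LC3.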"}, "HepG2 [15]": {"test_system": "HepG2", "assay": "Disruption of mitochondrial membrane potential in human HepG2 cells assessed as red fluorescence intensity at 2 uM incubated for 12 hrs by JC-1 staining based flow cytometry (reference value: 23598 units)", "type": "functional"}, "HepG2 [16]": {"test_system": "HepG2", "assay": "Antitumor activity against human HepG2 cells xenografted in BALB/c mouse assessed as reduction in PCNA expression in tumor tissue at 10 to 20 mg/kg/day, ip for 15 days by western blot analysis", "type": "functional, organism-based", "conditions": "dose 10-20 mg/kg/day, time 15.0 day", "outline": "as §1"}}, "note": "The source made the active and inactive calls. The rule behind the calls is not given here.", "data": [{"smiles": "COc1cccc2c(Nc3ccc4[nH]c(C(=O)N/N=C/c5ccc(SC)cc5)cc4c3)cc(C)nc12", "values": [{"measurement": "Activity", "setting": "HepG2 [1]", "result": 52452, "unit": "U"}, {"measurement": "Activity", "setting": "HepG2 [2]", "result": "Active"}, {"measurement": "Activity", "setting": "HepG2 [3]", "result": "inactive"}, {"measurement": "Activity", "setting": "HepG2 [4]", "result": "inactive"}, {"measurement": "Activity", "setting": "HepG2 [5]", "result": "Active"}, {"measurement": "Activity", "setting": "HepG2 [6]", "result": "Active"}, {"measurement": "Activity", "setting": "HepG2 [7]", "result": "Active"}, {"measurement": "Activity", "setting": "HepG2 [8]", "result": "Active"}, {"measurement": "Activity", "setting": "HepG2 [9]", "result": "Dose-dependent effect"}, {"measurement": "IC50", "setting": "SMMC-7721", "result": 1400, "unit": "nM"}, {"measurement": "Activity", "setting": "QGY-7703 [10]", "result": "Dose-dependent effect"}, {"measurement": "Activity", "setting": "HepG2 [11]", "result": "inactive"}, {"measurement": "IC50", "setting": "QGY-7703 [12]", "result": 890, "unit": "nM"}, {"measurement": "Activity", "setting": "[13]", "result": "Active"}, {"measurement": "Activity", "setting": "HepG2 [14]", "result": "inactive"}, {"measurement": "Activity", "setting": "HepG2 [15]", "result": 10298, "unit": "U"}, {"measurement": "Activity", "setting": "HepG2 [16]", "result": "Active"}]}]}
